Reference: ChEMBL document CHEMBL1155674, “New isomalabaricane triterpenes from the marine sponge Stelletta globostellata that induce morphological changes in rat fibroblasts” (J Nat Prod, 2000)
Active and inactive are the calls of the source. No cut-off for these calls is given here.

What was measured:
[1] = system: Pseudomonas aeruginosa; experiment: Antimicrobial activity against Pseudomonas aeruginosa at 100 ug/disk; type: functional, organism-based
[2] = system: Staphylococcus aureus; experiment: Antimicrobial activity against Staphylococcus aureus at 100 ug/disk; type: functional, organism-based
[3] = Induction of cell death in rat 3Y1 cells at 0.2 uM after 5 days after washing; type: cell-based; details: 3y1, 120 h
[4] = Cytotoxicity against rat 3Y1 cells after 72 hrs by MTT assay; type: cell-based
Outline: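 3Y1 rat embryonic fibroblasts (B clone 1-6) in DMEM with 10% fetal calf serum were seeded at 300 cells/well and incubated 24 h. Samples were added, then plates were held 72 h at 37 °C. MTT (5 mg/mL in Ca/Mg-free PBS) was added for 4 h, formazan was dissolved in DMSO, and absorbance was read at 540 nm to give GI50.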

[5] = system: Penicillium chrysogenum; experiment: Antimicrobial activity against Penicillium chrysogenum at 100 ug/disk; type: functional, organism-based
[6] = system: P388; experiment: Cytotoxicity against mouse P388 cells by MTT assay; type: functional
[7] = system: Umbelopsis ramanniana; experiment: Antimicrobial activity against Mortierella ramanniana at 100 ug/disk; type: functional, organism-based
[8] = system: 3Y1 cell line; experiment: Induction of morphological changes in rat 3Y1 cells assessed as lost pseudopodia at 0.2 uM before washing; type: functional, cell-based
Outline: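 3Y1 B clone 1-6 fibroblasts, kept subconfluent in DMEM/10% fetal calf serum at 37 °C under 5% CO2, were seeded at 2 × 10⁴ cells/mL and incubated 24 h. Samples in MeOH were added. Morphology was checked by phase-contrast microscopy at 1, 5 and 24 h and on day 5. Some cultures were washed with fresh medium to test reversibility.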

[9] = system: Candida albicans; experiment: Antimicrobial activity against Candida albicans at 100 ug/disk; type: functional, organism-based
[10] = system: Bacillus subtilis; experiment: Antimicrobial activity against Bacillus subtilis at 100 ug/disk; type: functional, organism-based
[11] = system: Escherichia coli; experiment: Antimicrobial activity against Escherichia coli at 100 ug/disk; type: functional, organism-based
[12] = system: P388; experiment: Cytotoxicity against mouse P388 cells at 18 uM by MTT assay; type: functional, cell-based
[13] = Cytotoxicity against rat 3Y1 cells at 18 uM after 72 hrs by MTT assay; type: cell-based; details: 3y1, 72 h
[14] = Induction of cell death in rat 3Y1 cells at 0.2 uM after 5 days without washing; details: 3y1, 120 h

SMILES	Activity [1]	Activity [2]	Activity [3]	GI50 at 72 h [4]	Activity [5]	GI50 [6]	Activity [7]	Activity [8]	Activity [9]	Activity [10]	Activity [11]	Activity [12]	Activity [13]	Activity [14]
CC(=O)O[C@@H]1CC[C@@]2(C)[C@@H](CC[C@]3(C)/C(=C(C)/C=C/C=C(\C)[C@@H](O)CC=C(C)C)C(=O)C[C@@H]23)[C@@]1(C)CO	inactive	inactive	Active	46 nM	inactive	180 nM	inactive	Active	inactive	inactive	inactive			
CC(=O)O[C@H]1C[C@H]2[C@@]3(C)CC[C@H](OC(C)=O)C(C)(C)[C@@H]3CC[C@]2(C)/C1=C(C)/C=C/C=C(\C)[C@H](CC=C(C)C)OC(C)=O				1300 nM		1600 nM								
CC(=O)O[C@@H](CC=C(C)C)/C(C)=C/C=C/C(C)=C1\C(=O)C[C@H]2[C@@]3(C)CC[C@@H](OC(C)=O)[C@](C)(CO)[C@@H]3CC[C@]12C	inactive	inactive	Active	52 nM	inactive	160 nM	inactive	Active	inactive	inactive	inactive			
CC(=O)O[C@@H]1CC[C@@]2(C)[C@@H](CC[C@]3(C)/C(=C(\C)C(=O)/C=C/C(C)=C/C=C/C(C)(C)O)C(=O)C[C@@H]23)[C@@]1(C)C(=O)[O-].[Na+] [GLOBOSTELLATIC ACID A]												Not toxic	Non-toxic	
COc1cccc2c1C(=O)c1c(O)c3c(c(O)c1C2=O)C[C@@](O)(C(=O)CO)C[C@@H]3O[C@H]1C[C@H](N)[C@H](O)[C@H](C)O1 [DOXORUBICIN]				3.8 nM		12 nM								
CC(=O)O[C@H]1CC[C@@]2(C)[C@@H](CC[C@]3(C)/C(=C(C)/C=C/C=C(\C)[C@@H](O)CC=C(C)C)C(=O)C[C@@H]23)C1(C)C [STELLIFERIN A]	inactive	inactive		34 nM	inactive	21 nM	inactive	Active	inactive	inactive	inactive			Active
CC(C)=CCC/C(C)=C/C=C/C(C)=C1\C(=O)C[C@H]2[C@@]3(C)CC[C@H](O)C(C)(C)[C@@H]3CC[C@]12C [STELLIFERIN D]	inactive	inactive		18 nM	inactive	24 nM	inactive	Active	inactive	inactive	inactive			Active
CC(C)=CCC/C(C)=C/C=C/C(C)=C1\C(=O)C[C@H]2[C@@]3(C)CC[C@H](O)[C@](C)(CO)[C@@H]3CC[C@]12C	inactive	inactive		60 nM	inactive	190 nM	inactive	Active	inactive	inactive	inactive			Active
